An excerpt weighted towards active compounds, which were near 3.6% of everything screened.
FGF22 binding = binders of human FGF22 protein, primary screen, FGF22 synaptogenesis inhibitor project, biophysical, thermal shift, single point | activity (Tm shift, normalised), % at 9.99 µM | recombinant FGF22 thermal shift, SYPRO orange fluorescence; percent of sucrose octasulfate shift, DMSO zero | AID 651658, 2012 | Fibroblast growth factor 22 (Homo sapiens), Q9HCT0 | 1.5% of 340,000 active;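 active = mean Tm shift, scaled 0 neutral to 100 positive control, at about 1.3% or above, every replicate too, limit read from the data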
Target sequence (Q9HCT0 whole entry, looked up): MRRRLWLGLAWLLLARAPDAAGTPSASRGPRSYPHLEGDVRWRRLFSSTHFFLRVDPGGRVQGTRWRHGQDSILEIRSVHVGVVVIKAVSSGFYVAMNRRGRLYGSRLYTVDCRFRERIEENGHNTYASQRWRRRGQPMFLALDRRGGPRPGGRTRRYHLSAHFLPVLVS
NS3 helicase inh = inhibitors of HCV NS3 helicase, primary screen, biochemical, Cy5 molecular beacon fluorescence. NS3 helicase DNA unwinding. inhibition, % at 10.9 µM. 0.56% of 290,000 active. Hepatitis C virus NS3 helicase;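 active = inhibition above the mean of all tested compounds plus 3 SD, set per campaign, cut at about 35% in these data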;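 also: 0% = DMSO wells and 100% = thioflavine S control wells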
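System: HCV NS3 helicase fragment; control set: DMSO and thioflavine S; technique: Cy5 fluorescence at 0 and 60 min, beacon hairpin quenching; reagent: beacon DNA duplex substrate plus ATP; replicates: singlicate; schedule: 1 h reaction at 25 °C, ATP-initiated; medium: MOPS buffer pH 6.5 with MgCl2, DTT, Tween20, BSA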
EBNA-1 inh = EBNA-1 DNA-binding inhibitors, primary screen, biochemical, fluorescence polarization. inhibition, % at 14.8 µM. 0.34% of 300,000 active. AID 1950, 2009; in the data active = inhibition above about 28%
NR3A LBD binder = binders of NR3A ligand-binding domain, primary screen, biophysical, differential scanning fluorimetry, uHTS; 2.5% of 340,000 active; NR3A LBD differential scanning fluorimetry, Tm shift; 0% = protein alone, 100% = glycine-bound protein; Tm shift relative to glycine control, % at 25 µM; Glutamate receptor ionotropic, NMDA 3A (GRIN3A) ligand-binding domain; AID 1259313, 2017;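 active = melting temperature shift of at least 10% of the positive control shift, at one fixed dose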
ZTA DNA inh = counter-screen for EBNA-1 inhibitors: inhibitors of Epstein-Barr virus ZTA. P03206. ZTA-DNA binding, fluorescence polarization. 0.15% of 320,000 active. inhibition, % at 11 µM; in the data active = inhibition above about 33%
Target sequence (P03206 whole entry, looked up): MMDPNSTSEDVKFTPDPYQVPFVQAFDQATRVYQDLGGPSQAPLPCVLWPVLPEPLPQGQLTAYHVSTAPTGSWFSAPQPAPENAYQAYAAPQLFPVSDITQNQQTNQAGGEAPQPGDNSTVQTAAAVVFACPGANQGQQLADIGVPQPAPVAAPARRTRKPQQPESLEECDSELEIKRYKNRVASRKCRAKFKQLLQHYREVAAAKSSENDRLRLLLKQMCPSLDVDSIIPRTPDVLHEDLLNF
FID counter = compounds displacing fluorescent DNA intercalator, primary screen, artefact control for HCV NS3 helicase inhibitor project, biochemical, FID fluorescence; DNA fluorescent intercalator displacement; inhibition, % at 7.9 µM; 0.17% of 290,000 active; in the data active = inhibition above about 37%;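 also: 0% = vehicle and 100% = reference compound; higher means more ethidium bromide displaced from hairpin DNA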
The depositor's hits bear a star; / = not tested or not shown.

SMILES | FGF22 binding | NS3 helicase inh | EBNA-1 inh | NR3A LBD binder | ZTA DNA inh | FID counter
C[C@@H]1CCCCO[C@@H](CN(C)C)[C@H](C)CN([C@H](C)CO)C(=O)c2cc(NS(=O)(=O)c3cccs3)ccc2O1 | -0.1 | / | / | / | / | /
O=C(Nc1ccc(OC(F)F)c(Cl)c1)c1ccccn1 | 0.2 | -7.0 | -1.8 | 1.3 | 3.3 | 2.7
Oc1ccc(N=Cc2ccc(O)c(O)c2)cc1 | / | 15.4 | -0.5 | -1.3 | -4.5 | -3.3
CC(=N\Nc1ccc(Cl)cc1)/C(=N/O)C(=O)Nc1ccccc1 | / | -14.5 | -6.9 | 22.9* | -6.9 | 3.6
C[C@H](CO)N1C[C@H](C)[C@@H](CN(C)C(=O)Nc2ccc(C(F)(F)F)cc2)Oc2ccc(NS(=O)(=O)c3ccc(Cl)cc3)cc2CC1=O | -0.1 | / | / | / | / | /
NC(=O)c1ccccc1NC(=O)CN1CCCCCC1 | 0.5 | 11.5 | 9.4 | 1.5 | 7.2 | -6.2
C[C@@H]1CN([C@H](C)CO)C(=O)c2cc(NC(=O)Nc3ccc(F)cc3)ccc2O[C@@H]1CN(C)C(=O)Nc1ccc(F)cc1 | 0.0 | / | / | / | / | /
Cc1ccc(N=c2ssnc2Cl)cc1 | / | -25.2 | -5.8 | 21.9* | 10.7 | 0.5
O=C(C[C@@H]1CC[C@@H]2[C@H](COC[C@@H](O)CN2CCC(F)(F)F)O1)NCC1CCCCC1 | -0.1 | / | / | / | / | /
O=C(C[C@@H]1CC[C@H]2[C@@H](COC[C@H](O)CN2CC2CCOCC2)O1)NCC1CCCCC1 | -0.2 | / | / | / | / | /
NS(=O)(=O)c1ccc(NC(=O)Nc2ccccc2)cc1 | -0.2 | 21.4 | 1.4 | 7.0 | 9.7 | -3.8
Oc1ccccc1C=NN=CC=Cc1ccccc1 | 0.0 | / | / | 1.3 | / | /
CC(C)c1nn2c(N)c(/C=C3\C=Nc4ccccc43)c(=O)nc2s1 | 0.0 | 2.1 | 2.0 | 0.6 | -0.9 | -18.6
O=S(=O)(N/N=C/c1ccc(Cl)cc1)c1ccc(Cc2ncc(C(F)(F)F)cc2Cl)s1 | / | 10.0 | 1.6 | 28.9* | 5.0 | -5.6
COC(=O)CSc1nc(NCc2ccccc2)nc(N(C)C)n1 | 43.1* | -9.9 | -9.0 | -2.4 | 6.6 | -6.8
CO[C@@H]1CN(C)C(=O)c2ccc(NC(=O)NC3CCCCC3)cc2OC[C@@H](C)N(CC2CC2)C[C@H]1C | 0.0 | / | / | / | / | /
CCC(=O)Nc1ccc2c(c1)C(=O)N(C)C[C@H](OC)[C@H](C)CN(CCc1ccccc1)[C@@H](C)CO2 | -0.1 | / | / | / | / | /
CCC(=O)N1C[C@H]2[C@@H](c3ccccc31)[C@H](CO)N2Cc1cc(F)ccc1F | -0.4 | / | / | / | / | /
CC1=CC(C)C2(CO)COC(c3ccc(O)cc3)C1C2C (stereo not given) | 43.2* | -5.4 | -5.6 | 0.3 | -11.9 | -13.9
CCCCN(CC)CCCNC(=O)c1cn(CC)c2ccc(S(=O)(=O)N3CCc4ccccc4C3)cc2c1=O | 43.0* | -65.3 | -3.8 | -1.2 | 15.4 | 40.6*
COCCCNC(=O)c1ccccc1SC | -0.1 | 2.9 | -4.8 | 12.6* | 8.3 | 2.7
COc1ccc2c3c([nH]c2c1)[C@@H](CO)N(C(=O)C1CC1)CC31CN(Cc2nccs2)C1 | -0.2 | / | / | / | / | /
CC(C)CC#Cc1cnc2c(c1)C(=O)N([C@H](C)CO)C[C@@H](C)[C@H](CN(C)C(=O)C1CCOCC1)O2 | -0.3 | / | / | / | / | /
COc1ccc(-c2csc(NC(=S)NC(=O)c3cccs3)n2)cc1Br | -0.1 | -1.9 | -4.0 | 38.2* | -4.5 | -0.5
COc1ccc(OCC(=O)Nc2ccc(NC(=O)c3cccs3)cc2)cc1 | 0.1 | 9.0 | 11.9 | 32.3* | -0.2 | -17.3
SMILES | FGF22 binding | NS3 helicase inh | EBNA-1 inh | NR3A LBD binder | ZTA DNA inh | FID counter
CCNC(=O)C[C@@H]1C=C[C@@H](NC(=O)C2CCC2)[C@H](CO)O1 | 0.6 | / | / | / | / | /
CCCc1cc(=O)[nH]c(Nc2ccc(O)cc2)n1 | / | -5.3 | 16.0 | 10.0* | 16.4 | -1.4
Cc1cc(NS(=O)(=O)c2ccc(NC(=O)Nc3cccc(C(F)(F)F)c3)cc2)no1 | -0.1 | -14.1 | 11.3 | 21.7* | 15.2 | -11.4
CCNC(=S)Nc1ccc(-c2nc3ccccc3[nH]2)cc1 | 1.2 | 12.6 | -2.2 | 27.7* | -5.2 | -0.4
C=CCNC(=O)c1ccccc1NC(=O)COc1ccccc1 | 0.0 | -5.7 | 3.8 | -0.4 | 2.8 | -7.3
NNC(=O)c1sc(-c2ccc(Cl)cc2)cc1N | 43.5* | 1.8 | -9.3 | -1.1 | -8.9 | -3.3
CC(C)C(=O)Nc1ccc(C(=O)NN2C(=O)c3ccccc3C2=O)cc1 | 0.0 | -1.5 | -5.4 | 13.0* | 1.2 | -5.2
COc1ccccc1Cc1noc(COc2cccc(C)c2C)n1 | / | -2.8 | -4.7 | 22.5* | -4.1 | -16.8
O=C1c2ccccc2C(=O)N1/N=C/c1ccc(O)c(O)c1O | / | 10.5 | / | -2.1 | / | 1.7
COc1cccc(NC(=O)Nc2ccc(C(C)(C)C)cc2)c1 | 0.5 | -4.6 | / | 18.4* | / | -2.4
Cc1cccc(C)c1NC(=O)CN1C(=O)S/C(=C\c2cccn2C)C1=O | / | 5.7 | 10.4 | 4.8 | 5.6 | -1.8
C[C@H](CO)N1C[C@H](C)[C@@H](CN(C)C(=O)Nc2ccc3c(c2)OCO3)Oc2ccc(NC(=O)Nc3cccc4ccccc34)cc2CC1=O | -0.1 | / | / | / | / | /
NS(=O)(=O)c1ccc(N2N=C(c3ccc(Br)cc3)CC2c2ccc(F)cc2)cc1 (stereo not given) | / | -8.5 | 4.9 | 39.2* | 17.4 | -7.9
COc1ccc(/C=C/C(=O)c2ccoc2)cc1 | / | -4.2 | 8.2 | -0.3 | 0.8 | -1.4
Cc1ccc(NC2CCCN(C(=O)CN3C(=O)CSC3=O)C2)cc1C (stereo not given) | -0.7 | 2.2 | 5.5 | 11.1* | -9.0 | -11.7
O=C(Nc1ccc(Br)c(C(F)(F)F)c1)c1ccccc1 | 0.5 | 1.5 | -1.7 | 7.6 | -0.8 | -0.8
Nc1cc(Cl)nc(N/N=C/c2c(O)ccc3ccccc23)n1 | 0.0 | -19.2 | -4.0 | 27.7* | -14.1 | 3.8
Cc1ccc(NC(=O)Nc2cccs2)cc1 | / | 3.0 | 3.5 | 11.3* | -5.5 | -8.7
O=C(NCC[C@H]1CC[C@@H](NC(=O)c2ccc3c(c2)OCO3)[C@H](CO)O1)Nc1cc(F)ccc1F | -0.3 | / | / | / | / | /
COCC(=O)N1[C@H](C#N)[C@H](c2ccccc2-c2ccc(C)cc2)[C@H]1CO | 0.1 | / | / | / | / | /
COc1ccc(/C=N/Nc2nonc2N)cc1OC | / | -2.5 | 0.7 | -8.4 | -11.8 | 0.4
